Columns and labels:
[1] = biological target: T1, Voltage-gated inwardly rectifying potassium channel KCNH2 (Homo sapiens, UniProt Q12809); assay: (§1) Inhibition of hERG K channel; format: functional
Procedure, shortened: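 IKr block assessed from concentration–response curves in HEK-293 cells stably transfected with hERG cDNA, giving IC50 values.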

[2] = (§2) Effective free therapeutic plasma concentration (EFTPC): the concentration of unbound compund in the blood plasma at therapeutic dose (mean of range); format: ADME, organism-based; conditions: human, in vivo
[3] = biological target: Sodium channel alpha subunit; assay: Inhibition of Na channel (species unknown); format: functional
[4] = biological target: Voltage-gated L-type calcium channel (Homo sapiens, UniProt Q13936+Q13698+Q01668+O60840); assay: Inhibition of voltage-gated L-type Ca channel (species unknown); format: functional
[5] = biological target: Sodium channel protein type 5 subunit alpha (Homo sapiens, UniProt Q14524); assay: Inhibition of sodium current measured using whole-cell patch clamp experiments in HEK-293 cells stably transfected with hNaV1.5 cDNA; format: functional, cell-based, HEK293
[6] = biological target: Voltage-dependent L-type calcium channel subunit alpha-1C (Cavia porcellus, UniProt O35505); assay: Inhibition of calcium current (ICaL) measured using whole-cell patch clamp experiments in isolated guinea pig ventricular myocytes; format: functional, tissue-based, Heart, Ventricular myocyte
[7] = biological target: T1, Voltage-gated inwardly rectifying potassium channel KCNH2; assay: as §1
[8] = as §2; conditions: human, in vivo
[9] = biological target: T1, Voltage-gated inwardly rectifying potassium channel KCNH2; assay: Inhibition of potassium current (Ikr) measured using whole-cell patch clamp experiments in HEK-293 cells stable transfected with hERG cDNA; format: functional, cell-based, HEK293
Procedure, shortened: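 IKr concentration–response curves were recorded in HEK-293 cells stably expressing hERG cDNA.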

Chain of Voltage-dependent L-type calcium channel subunit alpha-1C (O35505 whole entry): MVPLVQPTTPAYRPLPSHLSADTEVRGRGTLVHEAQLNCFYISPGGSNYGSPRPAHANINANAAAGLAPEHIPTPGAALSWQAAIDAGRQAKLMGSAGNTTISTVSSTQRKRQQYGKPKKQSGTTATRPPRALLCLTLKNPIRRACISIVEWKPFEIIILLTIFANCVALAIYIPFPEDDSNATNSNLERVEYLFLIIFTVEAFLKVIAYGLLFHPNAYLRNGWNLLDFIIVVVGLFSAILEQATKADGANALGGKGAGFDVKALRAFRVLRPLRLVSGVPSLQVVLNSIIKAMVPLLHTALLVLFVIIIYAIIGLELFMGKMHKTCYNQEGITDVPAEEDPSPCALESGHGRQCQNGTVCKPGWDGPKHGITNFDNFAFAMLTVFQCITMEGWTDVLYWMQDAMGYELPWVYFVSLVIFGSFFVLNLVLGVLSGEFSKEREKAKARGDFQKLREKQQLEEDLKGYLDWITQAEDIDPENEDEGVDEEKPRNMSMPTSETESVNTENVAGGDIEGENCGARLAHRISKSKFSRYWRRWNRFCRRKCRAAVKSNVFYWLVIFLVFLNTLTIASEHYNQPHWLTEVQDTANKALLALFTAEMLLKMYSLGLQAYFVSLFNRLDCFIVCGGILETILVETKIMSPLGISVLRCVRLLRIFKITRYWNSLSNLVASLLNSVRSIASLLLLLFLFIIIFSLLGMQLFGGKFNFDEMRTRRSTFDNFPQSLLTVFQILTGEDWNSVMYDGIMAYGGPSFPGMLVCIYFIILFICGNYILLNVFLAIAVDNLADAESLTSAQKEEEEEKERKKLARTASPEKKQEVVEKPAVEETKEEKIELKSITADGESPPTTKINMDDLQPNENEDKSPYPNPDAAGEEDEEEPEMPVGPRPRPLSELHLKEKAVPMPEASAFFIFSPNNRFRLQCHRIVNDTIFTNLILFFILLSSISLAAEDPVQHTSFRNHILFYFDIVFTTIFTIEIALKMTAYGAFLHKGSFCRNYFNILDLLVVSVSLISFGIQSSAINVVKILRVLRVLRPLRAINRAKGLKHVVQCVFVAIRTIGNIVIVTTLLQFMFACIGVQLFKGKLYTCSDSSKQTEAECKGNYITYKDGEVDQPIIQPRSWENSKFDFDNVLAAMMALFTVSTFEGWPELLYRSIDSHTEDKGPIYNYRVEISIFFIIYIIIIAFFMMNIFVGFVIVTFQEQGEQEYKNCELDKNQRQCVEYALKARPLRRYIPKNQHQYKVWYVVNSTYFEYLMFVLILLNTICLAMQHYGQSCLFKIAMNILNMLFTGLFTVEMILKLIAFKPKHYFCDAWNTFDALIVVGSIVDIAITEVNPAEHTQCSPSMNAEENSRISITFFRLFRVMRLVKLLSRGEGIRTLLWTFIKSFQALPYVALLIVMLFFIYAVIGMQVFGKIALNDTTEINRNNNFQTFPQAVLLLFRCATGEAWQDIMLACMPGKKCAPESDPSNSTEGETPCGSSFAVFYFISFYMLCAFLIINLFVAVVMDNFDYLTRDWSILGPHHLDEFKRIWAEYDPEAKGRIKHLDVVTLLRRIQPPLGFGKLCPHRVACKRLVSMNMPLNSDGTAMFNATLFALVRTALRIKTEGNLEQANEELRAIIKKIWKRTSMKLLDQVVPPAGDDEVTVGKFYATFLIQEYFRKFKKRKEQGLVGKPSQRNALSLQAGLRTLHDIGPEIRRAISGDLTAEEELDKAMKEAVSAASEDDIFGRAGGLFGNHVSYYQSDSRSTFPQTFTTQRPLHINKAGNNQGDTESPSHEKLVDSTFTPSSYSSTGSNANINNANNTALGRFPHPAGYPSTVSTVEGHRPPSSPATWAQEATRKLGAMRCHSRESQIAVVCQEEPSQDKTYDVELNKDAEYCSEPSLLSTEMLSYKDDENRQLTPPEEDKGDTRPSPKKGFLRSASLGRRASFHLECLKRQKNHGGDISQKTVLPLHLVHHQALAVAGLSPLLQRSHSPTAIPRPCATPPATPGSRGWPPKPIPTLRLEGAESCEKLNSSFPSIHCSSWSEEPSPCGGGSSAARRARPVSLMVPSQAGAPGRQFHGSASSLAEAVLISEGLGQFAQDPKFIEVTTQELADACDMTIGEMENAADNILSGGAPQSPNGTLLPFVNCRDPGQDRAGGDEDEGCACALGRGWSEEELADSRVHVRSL
T1 sequence (Q12809 whole entry): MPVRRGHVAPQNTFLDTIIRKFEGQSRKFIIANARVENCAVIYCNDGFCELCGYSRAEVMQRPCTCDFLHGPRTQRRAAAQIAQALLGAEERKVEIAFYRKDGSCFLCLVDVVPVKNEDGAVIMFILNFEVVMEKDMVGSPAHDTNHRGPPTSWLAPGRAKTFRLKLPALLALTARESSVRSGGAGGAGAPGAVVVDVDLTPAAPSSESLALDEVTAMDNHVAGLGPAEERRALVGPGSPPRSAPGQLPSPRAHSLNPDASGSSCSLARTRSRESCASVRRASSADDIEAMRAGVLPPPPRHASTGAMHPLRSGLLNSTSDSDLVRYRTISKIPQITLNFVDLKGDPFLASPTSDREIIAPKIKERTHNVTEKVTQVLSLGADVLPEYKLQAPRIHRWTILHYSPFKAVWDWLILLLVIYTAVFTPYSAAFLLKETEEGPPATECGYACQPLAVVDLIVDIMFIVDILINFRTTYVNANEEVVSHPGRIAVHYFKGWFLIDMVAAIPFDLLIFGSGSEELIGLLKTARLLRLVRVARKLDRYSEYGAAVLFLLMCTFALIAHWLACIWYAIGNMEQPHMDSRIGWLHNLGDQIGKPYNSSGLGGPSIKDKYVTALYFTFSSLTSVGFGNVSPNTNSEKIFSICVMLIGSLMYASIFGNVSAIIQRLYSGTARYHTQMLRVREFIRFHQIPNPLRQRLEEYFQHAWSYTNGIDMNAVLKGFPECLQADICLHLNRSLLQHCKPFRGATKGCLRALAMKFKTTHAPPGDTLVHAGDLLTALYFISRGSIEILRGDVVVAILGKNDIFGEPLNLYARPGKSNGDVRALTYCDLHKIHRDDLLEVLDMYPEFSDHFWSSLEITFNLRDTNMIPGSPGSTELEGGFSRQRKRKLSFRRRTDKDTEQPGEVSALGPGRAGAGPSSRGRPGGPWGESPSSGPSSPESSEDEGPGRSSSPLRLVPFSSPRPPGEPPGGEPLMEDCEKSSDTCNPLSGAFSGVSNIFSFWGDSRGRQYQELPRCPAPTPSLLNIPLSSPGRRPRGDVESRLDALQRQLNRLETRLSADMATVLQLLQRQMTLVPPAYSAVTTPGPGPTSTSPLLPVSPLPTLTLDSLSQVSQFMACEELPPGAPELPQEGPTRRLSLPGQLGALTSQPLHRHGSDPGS

## C1CCC2(C1)C1CN(CC3CC3)CC2CN(CC2CC2)C1
[1]
  IC50: 2.5 µM
[2]
  EFTPC: 80 nM
[3]
  IC50: 20 µM

## CC[C@H]1[C@@H]2C[C@H]3[C@@H]4N(C)c5ccccc5[C@]45C[C@@H]([C@@H]2[C@H]5O)N3[C@@H]1O [AJMALINE]
[1]
  IC50: 1.04 µM
[2]
  EFTPC: 900 nM
[3]
  IC50: […]

## CN(C)CCC=C1c2ccccc2CCc2ccccc21 [AMITRIPTYLINE]
[4]
  IC50: 11.6 µM
[3]
  IC50: 20 µM

## CC(C)COCC(CN(Cc1ccccc1)c1ccccc1)N1CCCC1 (centres undefined) [BEPRIDIL]
[5]
  IC50: 3.7 µM
[6]
  IC50: 0.211 µM
[2]
  EFTPC: 21.5 nM

## CN(C)CCCN1c2ccccc2Sc2ccc(Cl)cc21 [CHLORPROMAZINE]
[2]
  EFTPC: 20.5 nM
[3]
  IC50: 4.3 µM

## c1ccc(C2(c3ccccc3)CC2C2=NCCN2)cc1 (centres undefined) [CIFENLINE]
[4]
  IC50: 30 µM
[2]
  EFTPC: 739 nM
[3]
  IC50: 7.8 µM

## COc1cc(N)c(Cl)cc1C(=O)NC1CCN(CCCOc2ccc(F)cc2)CC1OC (centres undefined) [CISAPRIDE]
[5]
  IC50: 14.7 µM
[2]
  EFTPC: 3.75 nM

## CNCCCN1c2ccccc2CCc2ccccc21 [DESIPRAMINE]
[2]
  EFTPC: 67.5 nM

## COc1ccc([C@@H]2Sc3ccccc3N(CCN(C)C)C(=O)[C@@H]2OC(C)=O)cc1 [DILTIAZEM]
[2]
  EFTPC: 87.5 nM
[3]
  IC50: 9 µM

## CN(CCOc1ccc(NS(C)(=O)=O)cc1)CCc1ccc(NS(C)(=O)=O)cc1 [DOFETILIDE]
[2]
  EFTPC: 1.2 nM
[3]
  IC50: 300 µM

## COCCCC/C(=N\OCCN)c1ccc(C(F)(F)F)cc1 [FLUVOXAMINE]
[6]
  IC50: 4.9 µM
[2]
  EFTPC: 196 nM

## O=C(CCCN1CCC(O)(c2ccc(Cl)cc2)CC1)c1ccc(F)cc1 [HALOPERIDOL]
[2]
  EFTPC: 2.4 nM

## CN(C)CCCN1c2ccccc2CCc2ccccc21 [IMIPRAMINE]
[4]
  IC50: 8.3 µM
[2]
  EFTPC: 70.5 nM
[3]
  IC50: 3.6 µM

## Cc1cccc(C)c1OCC(C)N (centres undefined) [MEXILETINE]
[7]
  IC50: > 10 µM

## COCC(=O)O[C@]1(CCN(C)CCCc2nc3ccccc3[nH]2)CCc2cc(F)ccc2[C@@H]1C(C)C [MIBEFRADIL]
[2]
  EFTPC: 9 nM

## COC(=O)C1=C(C)NC(C)=C(C(=O)OC)C1c1ccccc1[N+](=O)[O-] [NIFEDIPINE]
[8]
  EFTPC: 5.4 nM

## CCOC(=O)C1=C(C)NC(C)=C(C(=O)OC)C1c1cccc([N+](=O)[O-])c1 (centres undefined) [NITRENDIPINE]
[2]
  EFTPC: 1.56 nM
[3]
  IC50: 36 µM

## O=C1NC(=O)C(c2ccccc2)(c2ccccc2)N1 [PHENYTOIN]
[5]
  IC50: 49 µM
[2]
  EFTPC: 4250 nM

## O=c1[nH]c2ccccc2n1C1CCN(CCCC(c2ccc(F)cc2)c2ccc(F)cc2)CC1 [PIMOZIDE]
[2]
  EFTPC: 0.55 nM
[3]
  IC50: 0.054 µM

## CC(Cc1ccccc1)NCCC(c1ccccc1)c1ccccc1 (centres undefined) [PRENYLAMINE]
[5]
  IC50: 2.52 µM
[6]
  IC50: 1.24 µM
[9]
  IC50: 0.065 µM
[2]
  EFTPC: 13 nM

## CC(C)NCC(O)COc1cccc2ccccc12 (centres undefined) [PROPRANOLOL]
[2]
  EFTPC: 19 nM

## Cc1nc2n(c(=O)c1CCN1CCC(c3noc4cc(F)ccc34)CC1)CCCC2 [RISPERIDONE]
[2]
  EFTPC: 1.21 nM

## O=C1NCCN1CCN1CCC(c2cn(-c3ccc(F)cc3)c3ccc(Cl)cc23)CC1 [SERTINDOLE]
[4]
  IC50: 8.9 µM
[2]
  EFTPC: 0.8 nM
[3]
  IC50: 2.3 µM

## CC(C)(C)c1ccc(C(O)CCCN2CCC(C(O)(c3ccccc3)c3ccccc3)CC2)cc1 (centres undefined) [TERFENADINE]
[2]
  EFTPC: 4.55 nM

## CSc1ccc2c(c1)N(CCC1CCCCN1C)c1ccccc1S2 (centres undefined) [THIORIDAZINE]
[2]
  EFTPC: 593.5 nM

Source: ChEMBL document CHEMBL3430321, “Simulation of multiple ion channel block provides improved early prediction of compounds' clinical torsadogenic risk” (Cardiovasc Res, 2011)
